# HKDC1 inhibitor: HKDC1 hexokinase inhibitors, primary screen, biochemical, fluorescence, uHTS; Q2TB90; recombinant HKDC1, G6PDH/diaphorase resazurin coupled fluorescence; inhibition, % at 20 µM; 340,000 tested, 0.16% active; AID 493160, 2011;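 active = inhibition above about 35% when tested at 20 µM, limit read from the data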;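 note: plate controls were DMSO wells with enzyme for no effect and DMSO wells lacking enzyme for full effect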
# Target sequence (Q2TB90 whole entry, looked up): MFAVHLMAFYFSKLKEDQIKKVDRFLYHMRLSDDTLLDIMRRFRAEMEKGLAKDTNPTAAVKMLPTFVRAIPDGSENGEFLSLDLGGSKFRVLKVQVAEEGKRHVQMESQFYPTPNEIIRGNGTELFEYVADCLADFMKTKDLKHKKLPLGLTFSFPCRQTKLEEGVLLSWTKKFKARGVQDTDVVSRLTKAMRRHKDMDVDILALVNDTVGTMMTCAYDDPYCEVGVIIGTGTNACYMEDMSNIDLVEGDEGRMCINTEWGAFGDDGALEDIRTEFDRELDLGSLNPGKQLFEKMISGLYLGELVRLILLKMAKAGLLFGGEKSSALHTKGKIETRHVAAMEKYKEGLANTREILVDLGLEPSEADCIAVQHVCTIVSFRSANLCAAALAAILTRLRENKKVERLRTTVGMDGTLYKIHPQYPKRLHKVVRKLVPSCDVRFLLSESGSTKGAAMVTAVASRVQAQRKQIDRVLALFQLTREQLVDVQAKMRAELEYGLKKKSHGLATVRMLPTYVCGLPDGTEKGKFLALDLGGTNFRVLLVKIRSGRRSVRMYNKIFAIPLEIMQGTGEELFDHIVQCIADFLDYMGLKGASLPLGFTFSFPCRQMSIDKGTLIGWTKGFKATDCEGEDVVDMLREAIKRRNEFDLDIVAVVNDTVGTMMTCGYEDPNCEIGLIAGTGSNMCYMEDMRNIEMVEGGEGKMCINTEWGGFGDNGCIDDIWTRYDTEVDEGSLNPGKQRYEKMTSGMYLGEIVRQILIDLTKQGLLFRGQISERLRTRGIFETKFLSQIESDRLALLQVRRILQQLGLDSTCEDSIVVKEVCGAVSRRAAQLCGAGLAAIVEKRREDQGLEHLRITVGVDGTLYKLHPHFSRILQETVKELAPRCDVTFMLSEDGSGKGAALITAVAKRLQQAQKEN
#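 Assay system: in-house recombinant HK5 (HKDC1) enzyme. Input: HKDC1 at 5 µg/mL. Medium: Tris pH 8.0 buffer with MgCl2, Tween-20, BSA, BME. Dosing: single 20 µM dose. Schedule: 90 min reaction incubation at room temperature, dark. Signal: resazurin-to-resorufin fluorescence via G6PDH and diaphorase coupling, 525/613 nm. Controls: DMSO-enzyme wells negative, buffer-substituted wells positive.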
# SUMO HTRF inh: inhibitors of in vitro SUMOylation cascade, primary screen, biochemical, HTRF, uHTS; 290,000 tested, 0.36% active; inhibition, % at 35 µM; AID 2006, 2009; HTRF SUMOylation assay, SAE1/SAE2 + UBC9; in the data active = inhibition above about 50%, passing the limit was not always enough
# G6PDH counter: L. mesenteroides G6PDH inhibitors, counter-screen for G6PDH-coupled screening assays, biochemical, Leuconostoc mesenteroides enzyme. AID 1020, 2008. Purified L. mesenteroides G6PDH, diaphorase/resazurin coupled fluorescence, 45 min. 200,000 tested, 0.12% active. inhibition, % at 5 µM; in the data active = inhibition above about 50%
# p97 inhibitor: inhibitors of human p97 ATPase, primary screen, biochemical. Transitional endoplasmic reticulum ATPase (Homo sapiens), P55072. recombinant p97 ATPase, Kinase-Glo ATP luminescence, 3 h. inhibition, % at 8 µM. 220,000 tested, 0.42% active. AID 1481, 2009; in the data active = inhibition above about 15%;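 note: 0% = DMSO vehicle and 100% = wells lacking enzyme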
# Diaphorase inh: diaphorase inhibitors and chemical oxidizers, primary screen, counter-screen for diaphorase-coupled primary assays, biochemical, uHTS, resorufin fluorescence. diaphorase resazurin-to-resorufin fluorescence, NADH, 16 min; bacterial (C. kluyveri) enzyme, not human. inhibition, % at 20 µM. 190,000 tested, 0.69% active. AID 1217, 2008;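 active = primary screen inhibition at 20 µM above a set limit, cut at about 50% in these data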;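 note: plate controls were DMSO with full reaction for no effect and wells lacking NADH for full effect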
#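 Assay system: diaphorase enzyme from Clostridium kluyveri. Quantity: enzyme working solution with 0.14 U/mL diaphorase. Schedule: reaction incubation of 16 min at room temperature. Technique: resorufin fluorescence, excitation 544 nm, emission 590 nm. Controls: No-NADH positive control and DMSO neutral control.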
# An asterisk follows results filed as active; . = not tested or not shown. An excerpt weighted towards active compounds, which were near 0.95% of everything screened.
SMILES,HKDC1 inhibitor,SUMO HTRF inh,G6PDH counter,p97 inhibitor,Diaphorase inh
O=C(CSc1nnc(Cn2c(=O)sc3ccccc32)n1-c1ccccc1)Nc1nccs1,-4,3,-3,15*,22
C[C@@H]1COC(=O)[C@@H](Cc2ccc(F)cc2)C/C=C\C[C@H](CC(=O)N(CCO)Cc2ccccc2)C(=O)N1,-3,.,.,.,.
CCCSC1=N/C(=C\C=C\c2ccco2)C(=O)S1,4,35,8,9,51*
O=C1NN(c2ccccc2)C(=O)/C1=C/c1cccs1,.,-19,-1,8,9
CCN(CC)Cc1c(O)ccc2c(=O)c(Oc3ccccc3OC)coc12,-4,52*,10,2,4
COc1cc(/C=C(\C#N)c2nc3ccccc3[nH]2)cc(OC)c1O,8,-12,9,2,51*
CC(C)(C)CC(=O)Nc1cc2c3c(c1)CCC(=O)N3CCC2,-6,14,.,.,.
O=C(CSc1nc2nc(-c3cccs3)cc(C(F)(F)F)c2c(=O)[nH]1)Nc1ccc(F)c(F)c1,6,56*,12,3,1
COc1ccc(NS(=O)(=O)c2ccc(O)c(NC(=O)c3cc4c(C)nn(-c5ccc(F)cc5)c4s3)c2)cc1,4,82*,-6,5,14
O=C(N/N=C/c1ccc(N2CCOCC2)o1)c1cccc([N+](=O)[O-])c1,17,-13,8,-4,76*
O=C(Nc1ccccc1Cl)c1c(F)c(F)c(F)c(F)c1F,-4,.,.,4,.
O=C(Nc1nc(-c2ccco2)c(-c2ccco2)s1)C1CC(=O)N(c2ccc3c(c2)OCCO3)C1 (centres undefined),15,83*,-32,12,46
Oc1ccc(-c2csc(-c3ccccc3)n2)cc1O,4,-2,19,8,71*
CSCCC(NS(=O)(=O)c1ccc(C)cc1)C(=O)NC1CCCCCC1 (centres undefined),3,.,.,.,.
CC(OC(=O)c1ccncc1)C(=O)NC1CCCC1 (centres undefined),-10,5,0,-3,19
C[n+]1ccc(CC2C(=[N+]([O-])[O-])C=Nc3ncnn32)cc1 (centres undefined),-6,4,5,4,5
O=c1cc(O)c2sc(Nc3ccc(F)cc3)nc2[nH]1,21,6,13,8,78*
COC(=O)c1ccc(-c2ccc(C(c3c(C)[nH][nH]c3=O)c3c(C)[nH][nH]c3=O)o2)cc1,7,28,24,11,68*
O=C(/C=C/c1ccco1)NC(=S)Nc1ccc(N2CCCC2)cc1,1,60*,12,9,20
Cc1[nH][nH]c(=O)c1C(c1ccc(Br)cc1)c1c(C)[nH][nH]c1=O,-1,8,.,.,.
CCOc1ccc(Nc2nc(NCCN3CCOCC3)nc(OC)n2)cc1,-8,12,12,15*,9
Cc1cccc2sc(NNC(=O)c3cc(=O)c4ccccc4o3)nc12,-23,-49,9,13,49
O=C(CNC(=O)c1nc[nH]c1C(=O)N1CCN(c2ccccc2)CC1)OCc1ccccc1,-3,-15,.,.,.
CN(C)Cc1cc(C(C)(C)C)c(O)c(C(C)(C)C)c1,5,8,3,-1,36
CC(OC(=O)CCc1ccccc1)C(=O)Nc1ccc(Cl)cn1 (centres undefined),-2,.,.,.,.
SMILES,HKDC1 inhibitor,SUMO HTRF inh,G6PDH counter,p97 inhibitor,Diaphorase inh
O=C(Cn1c(=O)cnc2ccccc21)NNC(=O)c1ccccc1Cl,-4,.,.,.,.
CN(Cc1ccccc1Cl)C(=O)CCNC(=O)c1ccco1,-4,.,.,.,.
Cc1ccc2c(c1)N/C(=C(\C=C(/Cl)[N+](=O)[O-])[N+](=O)[O-])N2,.,13,26,14,75*
COc1cc(/C=C2\SC(=O)N(Cc3ccc(Cl)cc3)C2=O)cc([N+](=O)[O-])c1O,17,26,16,1,87*
O=C(NCc1ccccn1)C(=O)NCC1OCCN1S(=O)(=O)c1ccc([N+](=O)[O-])cc1 (centres undefined),-4,17,.,.,.
Cc1nc([N+](=O)[O-])c(Br)n1CC(=O)c1ccccc1,8,0,5,10,-5
CCOC(=O)NC(=O)/C(C#N)=N\Nc1cccc(Cl)c1,-6,13,.,0,.
Cn1cccc1C1CCCN1CC(=O)Nc1ccc(C(N)=O)cc1 (centres undefined),-6,.,.,.,.
CN=c1scc(C)n1/N=C/c1ccc(O)c(O)c1O,17,6,41,0,76*
CC1CC(C)CN(C(=O)COC(=O)/C=C/c2cccc([N+](=O)[O-])c2)C1 (centres undefined),3,.,.,.,.
COC(=O)c1ccc2c(c1O)C(=O)c1ccccc1C2=O,18,37,53*,-1,11
Cc1ccc(C(=O)NCC(=O)OCC(=O)c2ccccc2)s1,-3,.,.,.,.
COc1cc(OC)c(/C=N/NC(=O)c2ccc(NC(C)=O)cc2)cc1Br,-1,50*,-6,1,16
CC(NC(=O)OC(C)(C)C)C(=O)NC(CCC(=O)OCc1ccccc1)C(N)=O (centres undefined),-8,6,-3,0,4
COc1ccc(N2CCN(S(=O)(=O)CC34CCC(CC3=O)C4(C)C)CC2)cc1 (centres undefined),0,18,.,.,.
Cc1ccc2sc(NNC(=O)c3cc(=O)c4ccccc4o3)nc2c1C,-21,-114,8,1,58*
N/C(=N\O)c1cn(Cc2ccccc2Cl)c2ccccc12,4,10,.,.,.
O=c1[nH]c2ccccc2c2nc3ccccn3c12,7,17,-2,4,13
CNc1ccc(Br)cc(C(=O)/C=C/c2ccc(Cl)cc2Cl)c1=O,19,41,34,7,85*
Cc1cc(=O)c2c(O)c(O)ccc2o1,19,-1,50,7,72*
C=C1N(C)c2cc([N+](=O)[O-])c(N)cc2C1(C)C,7,-19,44,-2,75*
Cc1ccc(S(=O)(=O)n2nc(OC(=O)c3ccccc3C)cc2N)cc1,15,-21,.,.,.
COc1ccc(C(=O)N/N=C/C(C)c2ccccc2)cc1OC (centres undefined),3,-25,0,16*,2
O=[N+]([O-])c1cc(CN2CCOCC2)c2cccnc2c1O,1,89*,55*,5,45
C=CCn1c(SCC(=O)c2ccc(O)c(O)c2)nnc1-c1ccccc1OC,-9,18,10,5,64*
